Data taken from ChEMBL document CHEMBL1129288, “Design and synthesis of non-peptide Ras CAAX mimetics as potent farnesyltransferase inhibitors” (J Med Chem, 1996).

Experiments:
[1] = biological target: Geranylgeranyl transferase type I (Homo sapiens, UniProt P49354+P53609); test: In vitro inhibition of Geranylgeranyl transferase type I; type: protein-complex assay
How it was run: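 Partially purified GGTase I from human Burkitt lymphoma (Daudi) cells, incubated for 30 min at 37 °C.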

[2] = biological target: T1, Protein farnesyltransferase (Homo sapiens, UniProt P49354+P49356); test: In vitro inhibition of Farnesyltransferase; type: protein-complex assay
How it was run: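 Partially purified FTase from human Burkitt lymphoma (Daudi) cells, incubated with [³H]FPP and recombinant H-Ras-CVLS for 30 min at 37 °C.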

[3] = biological target: T1, Protein farnesyltransferase; test: Inhibition of human Burkitt lymphoma (Daudi) cell farnesyltransferase; settings: target entry is the homologue from another species

| IC50 [1] | IC50 [2] | IC50 [3] | SMILES |
| --- | --- | --- | --- |
| > 100 µM | 0.71 µM |  | Cc1cccc(-c2ccc(NC[C@@H](N)CS)cc2)c1 |
| 140 µM |  | 0.543 µM | N[C@@H](CS)CNc1ccc(-c2ccccc2C(=O)O)cc1 |
| 100 µM | 0.114 µM |  | N[C@@H](CS)CNc1ccc(-c2cccc(C(=O)O)c2)cc1 |
|  | 0.2 µM |  | CC[C@H](C)[C@H](NC(=O)[C@@H](NC(=O)[C@@H](N)CS)C(C)C)C(=O)N[C@@H](CCSC)C(=O)O |
| 100 µM | 13.5 µM |  | N[C@@H](CS)C(=O)Nc1ccc(-c2cccc(C(=O)O)c2)cc1 |

Second part, the compound before the results:

| SMILES | IC50 [1] | IC50 [2] | IC50 [3] |
| --- | --- | --- | --- |
| COc1cc(NC[C@@H](N)CS)ccc1-c1cccc(C(=O)O)c1 | 43.6 µM | 0.04 µM |  |
| COC(=O)c1cccc(-c2ccc(NC[C@@H](N)CS)cc2)c1 | > 100 µM | 0.917 µM |  |
| N[C@@H](CS)CNc1ccc(-c2ccccc2)cc1 | > 100 µM | 1.07 µM |  |
| N[C@@H](CS)C(=O)NCc1cccc(-c2cccc(C(=O)O)c2)c1 | > 100 µM | 100 µM |  |
| CSCC[C@H](NC(=O)c1ccc(NC(=O)[C@@H](N)CS)cc1)C(=O)O |  | 0.15 µM |  |
| N[C@@H](CS)CNCc1cccc(-c2cccc(C(=O)O)c2)c1 | 35 µM | 11 µM |  |
| N[C@@H](CS)CNc1ccc(-c2ccc(C(=O)O)cc2)cc1 | > 100 µM |  |  |
